Consider 10 molecules from ChEMBL document CHEMBL3085650, “Extending the record of bis-γ-pyrone polypropionates from marine pulmonate mollusks” (J Nat Prod, 2013).

A value given as a limit tells only on which side of the number the result lay.

The nature of assay [1]: Growth inhibition of human U373 cells after 72 hrs by MTT assay. In kind it is functional, cell-based, U-373MG ATCC. Conditions: U373 MG. A digest of the protocol:
(§1)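 Human cancer cell lines (from ATCC, ECACC or DSMZ) cultured 72 h with compound; viable cells measured by MTT colorimetric assay, where mitochondrial succinate dehydrogenase reduces yellow MTT to blue formazan, read by spectrophotometry. Optical density of treated versus control cells gives growth inhibition, expressed as IC50 (μM). Camptothecin and etoposide served as reference compounds.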

A further assay relates to PC-3. The assay is described as follows: Growth inhibition of human PC3 cells after 72 hrs by MTT assay. In kind it is functional, cell-based. Conditions: PC-3, 72 h. An outline of the steps: as §1
The subject of another assay is MCF7. The assay is described as follows: Growth inhibition of human MCF7 cells after 72 hrs by MTT assay. In kind it is functional, cell-based. Conditions: MCF7, 72 h. An outline of the steps:
as §1

In the next assay the test system is A549. The assay can be described thus: Growth inhibition of human A549 cells after 72 hrs by MTT assay. In kind it is functional, cell-based. Conditions: A549, 72 h. A digest of the protocol: as §1
The subject of another assay is SK-MEL-28. The assay is described as follows: Growth inhibition of human SK-MEL-28 cells after 72 hrs by MTT assay. The class given is functional, cell-based. The conditions noted are these: SK-MEL-28, 72 h. A digest of the protocol:
as §1

Assay [2] is described as follows: Growth inhibition of human Hs683 cells after 72 hrs by MTT assay. The class given is functional, cell-based. The conditions noted are these: Hs 683, 72 h. A digest of the protocol: as §1

Consider `CCC(=O)O[C@@H](/C(C)=C/[C@@H](C)c1oc(CC)c(C)c(=O)c1C)[C@H](C)[C@@H](OC(=O)CC(C)C)[C@@H](C)c1oc([C@@H](C)[C@H](CC)OC(C)=O)c(C)c(=O)c1C`, for which the IC50 in assay [1] stood at 9 µM; in the assay with PC-3 it was 2 µM; in the assay with MCF7, 4 µM; in the assay on A549, 3 µM; in the assay with SK-MEL-28 it was 7 µM; in assay [2], 3 µM.
For the molecule `CCC(=O)O[C@@H](/C(C)=C/[C@@H](C)c1oc(CC)c(C)c(=O)c1C)[C@H](C)[C@@H](OC(=O)CC(C)C)[C@@H](C)c1oc([C@@H](C)[C@@H](O)CC)c(C)c(=O)c1C`, the IC50 in assay [1] worked out at 21 µM; in the assay with PC-3 it was 3 µM; with MCF7 it was 12 µM; in the assay with A549 it was 12 µM; with SK-MEL-28, 25 µM; in assay [2], 13 µM.
For `CCc1oc([C@H](C)/C=C(\C)[C@H](OC(C)=O)[C@H](C)[C@@H](OC(=O)CC(C)C)[C@@H](C)c2oc([C@@H](C)[C@H](CC)OC(C)=O)c(C)c(=O)c2C)c(C)c(=O)c1C`, the IC50 in assay [1] came to 32 µM; in the assay with PC-3, 7 µM; in the assay on MCF7, 25 µM; with A549 it was 28 µM; with SK-MEL-28, 33 µM; in assay [2], 24 µM.
As for `CCc1oc([C@H](C)/C=C(\C)[C@H](OC(C)=O)[C@H](C)[C@@H](OC(=O)CC(C)C)[C@@H](C)c2oc([C@@H](C)[C@@H](O)CC)c(C)c(=O)c2C)c(C)c(=O)c1C`, the IC50 is 21 µM in assay [1]; 3 µM in the assay on PC-3; 15 µM in the assay with MCF7; 15 µM in the assay on A549; 25 µM in the assay with SK-MEL-28; 30 µM in assay [2].
On to `CCc1oc([C@H](C)/C=C(\C)[C@H](O)[C@H](C)[C@@H](OC(=O)CC(C)C)[C@@H](C)c2oc([C@@H](C)[C@@H](O)CC)c(C)c(=O)c2C)c(C)c(=O)c1C`, for which the IC50 (in assay [1]; in the assay on PC-3; in the assay on MCF7; with A549; in the assay on SK-MEL-28; in assay [2]) was above 100 µM throughout.
For the molecule `CCC(=O)[C@@H](C)c1oc([C@H](C)[C@@H]2O[C@](O)([C@@H](C)c3oc(CC)c(C)c(=O)c3C)[C@@H](C)[C@@H](O)[C@@H]2C)c(C)c(=O)c1C`, the IC50 in assay [1] is above 100 µM; with PC-3, 82 µM; with MCF7, 87 µM; in the assay with A549 it was above 100 µM; with SK-MEL-28, above 100 µM; in assay [2], above 100 µM.
In the case of `CCC(=O)[C@H](C)c1oc([C@H](C)[C@@H]2O[C@](O)([C@@H](C)c3oc(CC)c(C)c(=O)c3C)[C@@H](C)[C@@H](O)[C@@H]2C)c(C)c(=O)c1C`, the IC50 (in assay [1]; in the assay with PC-3; with MCF7; with A549; in the assay with SK-MEL-28; in assay [2]) was above 100 µM in each case.
Turning to `CCC(=O)[C@H](C)c1oc([C@H](C)[C@@H]2O[C@](O)([C@@H](C)c3oc(CC)c(C)c(=O)c3C)[C@@H](C)[C@@H](OC(=O)CC(C)C)[C@@H]2C)c(C)c(=O)c1C`, the IC50 in assay [1] was found to be 25 µM; in the assay with PC-3, 16 µM; with MCF7, 21 µM; in the assay on A549, 26 µM; in the assay with SK-MEL-28, 23 µM; in assay [2] it was 23 µM.
Regarding `CC[C@@]1(O)C(=O)OCc2c1cc1n(c2=O)Cc2cc3ccccc3nc2-1` [CAMPTOTHECIN], the IC50 in assay [1] was 0.015 µM; in the assay with PC-3 it was 0.01 µM; in the assay with MCF7 it was below 0.01 µM; in the assay on A549, below 0.01 µM; with SK-MEL-28, below 0.01 µM; in assay [2], below 0.01 µM.
As for `COc1cc([C@@H]2c3cc4c(cc3[C@@H](O[C@@H]3O[C@@H]5CO[C@@H](C)O[C@H]5[C@H](O)[C@H]3O)[C@H]3COC(=O)[C@H]23)OCO4)cc(OC)c1O` [ETOPOSIDE], the IC50 in assay [1] was 25 µM; in the assay on PC-3 it was above 100 µM; with MCF7 it was 4 µM; in the assay on A549 it was 2 µM; in the assay on SK-MEL-28, 3 µM; in assay [2], 2 µM.
